Several values for one entry are separate records, joined by “and”; a condition that tells them apart may be missing. Equal values may be shown once.
Legend:
HL-60 (TB) = assay: cells; type: cell-based
MOLT-4 = assay: cells; type: cell-based
RPMI-8226 = assay: cells; type: cell-based
SR = assay: cells; type: cell-based
EKVX = assay: NCI-60 SRB screen, Non-small cell lung cancer; type: cell-based, human
NCI-H226 = assay: cells; type: cell-based
NCI-H23 = assay: cells; type: cell-based
HCC-2998 = assay: cells; type: cell-based
HT29 = assay: cells; type: cell-based
SW-620 = assay: cells; type: cell-based
SF-295 = assay: cells; type: cell-based
MDA-MB-435 = assay: cells; type: cell-based
SK-MEL-2 = assay: cells; type: cell-based
OVCAR-4 = assay: cells; type: cell-based
OVCAR-5 = assay: cells; type: cell-based
SK-OV-3 = assay: cells; type: cell-based
ACHN = assay: cells; type: cell-based
RXF 393 = assay: cells; type: cell-based
ERK1 = ERK1 (Homo sapiens, UniProt P27361); assay: in vitro radioactive kinase assay, Ets-1 phosphorylation by ERK1; type: biochemical; details: ERK1 IC50, 100 μM ATP, 10 μM Ets-1
Sequence of ERK1 (P27361 whole entry, species assumed): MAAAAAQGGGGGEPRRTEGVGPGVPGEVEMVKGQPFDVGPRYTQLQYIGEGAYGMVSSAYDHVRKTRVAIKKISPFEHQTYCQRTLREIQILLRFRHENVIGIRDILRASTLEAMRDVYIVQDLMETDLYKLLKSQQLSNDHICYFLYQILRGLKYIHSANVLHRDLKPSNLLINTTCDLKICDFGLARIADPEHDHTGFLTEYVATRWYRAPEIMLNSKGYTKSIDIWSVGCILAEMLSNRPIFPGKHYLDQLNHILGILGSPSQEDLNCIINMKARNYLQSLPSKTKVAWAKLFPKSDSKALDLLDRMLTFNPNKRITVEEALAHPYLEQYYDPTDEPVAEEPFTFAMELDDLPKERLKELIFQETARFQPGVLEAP
Procedure, shortened: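 Radiometric assay at 28–30 °C in 25 mM HEPES pH 7.5, 50 mM KCl, 0.1 mM EDTA/EGTA, 2 mM DTT, 11 mM MgCl2, 10 μg mL−1 BSA and 5% DMSO (final). 2 nM activated ERK1 was used with 10 μM His-Ets-1 (1–138). Reactions were started with [γ-32P]ATP (10 or 100 μM). IC50 came from fitting rate versus inhibitor concentration to a hyperbolic decay equation.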

p38MAPKα = p38MAPKα (Homo sapiens, UniProt Q16539); assay: in vitro kinase assay, GST-ATF2; type: biochemical
Sequence of p38MAPKα (Q16539 whole entry): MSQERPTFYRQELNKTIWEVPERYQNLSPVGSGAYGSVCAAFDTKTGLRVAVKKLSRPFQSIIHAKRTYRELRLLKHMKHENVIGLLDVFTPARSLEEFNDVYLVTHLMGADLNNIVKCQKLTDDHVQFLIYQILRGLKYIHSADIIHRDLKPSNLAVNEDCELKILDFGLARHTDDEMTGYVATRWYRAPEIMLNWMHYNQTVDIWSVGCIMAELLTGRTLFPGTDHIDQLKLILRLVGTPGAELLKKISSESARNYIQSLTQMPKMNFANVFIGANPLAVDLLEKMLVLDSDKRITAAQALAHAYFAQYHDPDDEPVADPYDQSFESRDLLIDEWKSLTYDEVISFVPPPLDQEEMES

[1] = test system: BRAF-mutant A375 melanoma cells; assay: A375 cell viability, MTS assay; type: cell-based; details: Homo sapiens, A-375, 72 h, read-out: A375 Cell Viability IC50
Procedure, shortened: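 A375 cells were kept in RPMI with 10% heat-inactivated FBS, Glutamax and penicillin/streptomycin at 37 °C in 5% CO2. 2000 cells per well were treated with a range of test compound doses for 72 h. Viability was read by MTS assay. Run in triplicate.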

[2] = test system: ERK substrates (p90RSK and ELK) phosphorylation in A375 cells; assay: western blotting of MAPK pathway phosphorylation in A375 cells after EGF; type: cell-based, human
Procedure, shortened: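 A375 cells (1,000,000 per well) were seeded 24 h, then treated with DMSO or test compound (0.5–25 μM) in serum-free medium for 4 or 12 h. Cells were stimulated with 100 nM EGF for 10–15 min, lysed, and 60 μg lysate was blotted. Probes: phospho-p90RSK (Thr573), RSK, phospho-Elk-1 (Ser383), phospho- and total ERK1/2, phospho-JNK (Thr183/Tyr185). Done twice.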

A375 cells = assay: anchorage dependent colony formation assay; type: cell-based, human; details: A375, 10–14 days
Procedure, shortened: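 1000 A375 cells per 60 mm plate adhered for 24 h, then were treated with various test compound doses for 10–14 days. Plates were PBS-washed and fixed in 4% paraformaldehyde (15 min, room temperature). They were stained with 0.2% crystal violet in 20% methanol for 10 min, water-washed and imaged under microscope.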

[3] = test system: caspase 3/7 in A375 cells; assay: IncuCyte Caspase 3/7 apoptosis assay; type: cell-based, human; details: doses of 3.7 and 33.3 μM, after 48 and 72 h
Procedure, shortened: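 2000 A375 cells per well adhered for 24 h, then received test compound doses plus a constant concentration of IncuCyte Caspase-3/7 reagent. Cells were imaged on IncuCyte ZOOM (10× objective) at set time points, and stained cells were counted. Apoptotic cell number was normalized to percentage area confluence at the final time point.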

[4] = test system: cleaved PARP in A375 cells; assay: PARP cleavage western blot; type: cell-based, human; details: 12 h exposure
Procedure, shortened: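 A375 cells (1,000,000 per well) were seeded 24 h, then exposed to several test compound doses for 12 h before lysis in buffer with protease/phosphatase inhibitors. Protein was measured by Bradford. 60 μg lysate was run on 10% SDS-PAGE and blotted to PVDF. Blots were probed for PARP and cleaved PARP, with vinculin as loading control. Done twice.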

SMILES: O=C1c2ccccc2C(=O)c2c1oc1c2c(=O)[nH]c2ccc(Cl)cc21 [3b, 2-Chloronaphtho[2′,3′:4,5]furo[3,2-c]quinoline-6,7,12(5H)-trione]
- Growth percent (G%) (HL-60 (TB); HL-60(TB), 10^−5 M, 48 h): 94.52%
- TGI (HL-60 (TB); HL-60 (TB), five-dose): 5.25 µM
- GI50 (HL-60 (TB); Homo sapiens, HL-60): 1.7 µM
- CC50 (HL-60 (TB); Homo sapiens, HL-60, read-out: LC50): 34.8 µM
- GI50 (MOLT-4; Homo sapiens, MOLT-4): 0.44 µM
- CC50 (MOLT-4; Homo sapiens, MOLT-4, read-out: LC50): > 100 µM
- Growth percent (G%) (MOLT-4; MOLT-4, 10^−5 M, 48 h): 18.44%
- TGI (MOLT-4; MOLT-4, five-dose): 3.16 µM
- GI50 (RPMI-8226; Homo sapiens, RPMI-8226): 0.39 µM
- CC50 (RPMI-8226; Homo sapiens, RPMI-8226, read-out: LC50): > 100 µM
- Growth percent (G%) (RPMI-8226; RPMI-8226, 10^−5 M, 48 h): 4.83%
- TGI (RPMI-8226; RPMI-8226, five-dose): 2.63 µM
- Growth percent (G%) (SR; 10^−5 M, 48 h): 33.72%
- GI50 (SR; Homo sapiens): 0.5 µM
- CC50 (SR; Homo sapiens, read-out: LC50): > 100 µM
- TGI (SR; five-dose): 3.98 µM
- Growth percent (G%) (EKVX; 10^−5 M, 48 h): 15.17%
- GI50 (EKVX; Homo sapiens): 0.25 µM
- CC50 (EKVX; Homo sapiens, read-out: LC50): 26.3 µM
- TGI (EKVX; five-dose): 2.45 µM
- GI50 (NCI-H226; Homo sapiens, NCI-H226): 0.14 µM
- CC50 (NCI-H226; Homo sapiens, NCI-H226, read-out: LC50): 0.87 µM
- Growth percent (G%) (NCI-H226; NCI-H226, 10^−5 M, 48 h): −28.80%
- TGI (NCI-H226; NCI-H226, five-dose): 0.35 µM
- GI50 (NCI-H23; Homo sapiens, NCI-H23): 0.35 µM
- CC50 (NCI-H23; Homo sapiens, NCI-H23, read-out: LC50): 7.08 µM
- Growth percent (G%) (NCI-H23; NCI-H23, 10^−5 M, 48 h): 21.21%
- TGI (NCI-H23; NCI-H23, five-dose): 1.82 µM
- Growth percent (G%) (HCC-2998; HCC-2998, 10^−5 M, 48 h): 65.07%
- TGI (HCC-2998; HCC-2998, five-dose): 2.57 µM
- CC50 (HCC-2998; Homo sapiens, HCC 2998, read-out: LC50): 9.12 µM
- Growth percent (G%) (HT29; HT29, 10^−5 M, 48 h): 66.37%
- TGI (HT29; HT29, five-dose): 12.88 µM
- GI50 (HT29; Homo sapiens, HT-29): 3.72 µM
- CC50 (HT29; Homo sapiens, HT-29, read-out: LC50): 39.8 µM
- GI50 (SW-620; Homo sapiens, SW-620): 0.33 µM
- CC50 (SW-620; Homo sapiens, SW-620, read-out: LC50): 7.59 µM
- Growth percent (G%) (SW-620; SW-620, 10^−5 M, 48 h): −53.04%
- TGI (SW-620; SW-620, five-dose): 1.00 µM
- GI50 (SF-295; Homo sapiens, SF-295): 0.63 µM
- CC50 (SF-295; Homo sapiens, SF-295, read-out: LC50): 6.61 µM
- Growth percent (G%) (SF-295; SF-295, 10^−5 M, 48 h): −1.34%
- TGI (SF-295; SF-295, five-dose): 2.29 µM
- GI50 (MDA-MB-435; Homo sapiens, MDA-MB-435): 0.3 µM
- CC50 (MDA-MB-435; Homo sapiens, MDA-MB-435, read-out: LC50): 4.07 µM
- Growth percent (G%) (MDA-MB-435; MDA-MB-435, 10^−5 M, 48 h): 10.25%
- TGI (MDA-MB-435; MDA-MB-435, five-dose): 1.20 µM
- GI50 (SK-MEL-2; Homo sapiens, SK-MEL-2): 1.74 µM
- CC50 (SK-MEL-2; Homo sapiens, SK-MEL-2, read-out: LC50): 19.9 µM
- Growth percent (G%) (SK-MEL-2; SK-MEL-2, 10^−5 M, 48 h): 31.83%
- TGI (SK-MEL-2; SK-MEL-2, five-dose): 5.13 µM
- GI50 (OVCAR-4; Homo sapiens, OVCAR-4): 0.17 µM
- CC50 (OVCAR-4; Homo sapiens, OVCAR-4, read-out: LC50): 1.51 µM
- Growth percent (G%) (OVCAR-4; OVCAR-4, 10^−5 M, 48 h): −42.04%
- TGI (OVCAR-4; OVCAR-4, five-dose): 0.45 µM
- GI50 (OVCAR-5; Homo sapiens, OVCAR-5): 3.47 µM
- CC50 (OVCAR-5; Homo sapiens, OVCAR-5, read-out: LC50): 40.7 µM
- Growth percent (G%) (OVCAR-5; OVCAR-5, 10^−5 M, 48 h): 52.70%
- TGI (OVCAR-5; OVCAR-5, five-dose): 14.79 µM
- GI50 (SK-OV-3; Homo sapiens, SK-OV-3): 0.35 µM
- CC50 (SK-OV-3; Homo sapiens, SK-OV-3, read-out: LC50): 5.62 µM
- Growth percent (G%) (SK-OV-3; SK-OV-3, 10^−5 M, 48 h): 1.64%
- TGI (SK-OV-3; SK-OV-3, five-dose): 1.78 µM
- Growth percent (G%) (ACHN; 10^−5 M, 48 h): −14.18%
- GI50 (ACHN; Homo sapiens): 0.2 µM
- CC50 (ACHN; Homo sapiens, read-out: LC50): 2.63 µM
- TGI (ACHN; five-dose): 0.58 µM
- GI50 (RXF 393; Homo sapiens, RXF 393): 0.21 µM
- CC50 (RXF 393; Homo sapiens, RXF 393, read-out: LC50): 2.51 µM
- Growth percent (G%) (RXF 393; RXF 393, 10^−5 M, 48 h): −46.34%
- TGI (RXF 393; RXF 393, five-dose): 0.58 µM
- IC50 (ERK1): 0.5 ± 0.09 µM
- ability to inhibit p38MAPKα (in words) (p38MAPKα): little tendency to inhibit
- IC50 (p38MAPKα; p38MAPKα IC50, 10 μM GST-ATF2): 28 µM and 27.9 µM
- IC50 [1]: 3.7 ± 0.6 µM
- phosphorylation of ERK substrates (p90RSK and ELK), in words ([2]; A375, 0.5–25 μM, EGF stimulation): dose-dependent inhibition
- concentration enough to inhibit ELK phosphorylation ([2]; A375, 12 h, then EGF 100 nM): 10 µM
- concentration enough to inhibit p-90RSK phosphorylation ([2]; A375, 12 h, then EGF 100 nM): 25 µM
- effect on ERK or MKK½ phosphorylation or the JNK pathway ([2]; A375, EGF stimulation): no effect
- concentration at which inhibition of colony forming ability starts (A375 cells): 10 µM
- caspase 3/7 activity in A375 [3]: activation of caspase 3/7
- level of cleaved PARP in A375 [4]: elevated level
